Assay results taken from ChEMBL document CHEMBL1759875, “Synthesis and biological evaluation of 1-[2-cyano-3,12-dioxooleana-1,9(11)-dien-28-oyl]-4-ethynylimidazole. A novel and highly potent anti-inflammatory and cytoprotective agent” (Bioorg Med Chem Lett, 2011).
The source made the active and inactive calls. The calls are words filed in the database; no cut-off is given here.

Tests used:
RAW264.7 = test: Inhibition of NO production in INFgamma-stimulated mouse RAW264.7 cells measured after 24 hrs by Griess reaction method; assay type: functional, cell-based; conditions: RAW264.7, 24 h
Summary of the method: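 RAW 264.7 mouse macrophages were seeded at 30,000 cells/well in triplicate. The next day they were pre-treated for 2 h with DMSO or compound (0–200 nM), then stimulated with IFN-γ for 24 h. Medium NO was measured by Griess reagent and viability by WST-1. IC₅₀ came from suppression of IFN-γ-induced NO normalized to viability.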

[1] = target: NAD(P)H dehydrogenase [quinone] 1 (Mus musculus) (UniProt Q64669); test: Induction of NQO1 activity in mouse Hepa-1c1c7 cells assessed as concentration require to double the specific enzyme activity after 48 hrs; assay type: cell-based
Summary of the method: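 Hepa1c1c7 murine hepatoma cells were seeded at 10,000 cells/well and grown 24 h, then exposed to serial dilutions for 48 h. NQO1 specific enzyme activity was measured, and potency was taken as the concentration that doubles it (CD). Each concentration used eight replicate wells; SD was 5–10%.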

[2] = target: T1, Heme oxygenase 1 (Mus musculus) (UniProt P14901); test: Induction of HO1 activity in mouse RAW264.7 cells at 30 to 100 nM after 16 hrs; assay type: cell-based
T1 sequence (whole entry): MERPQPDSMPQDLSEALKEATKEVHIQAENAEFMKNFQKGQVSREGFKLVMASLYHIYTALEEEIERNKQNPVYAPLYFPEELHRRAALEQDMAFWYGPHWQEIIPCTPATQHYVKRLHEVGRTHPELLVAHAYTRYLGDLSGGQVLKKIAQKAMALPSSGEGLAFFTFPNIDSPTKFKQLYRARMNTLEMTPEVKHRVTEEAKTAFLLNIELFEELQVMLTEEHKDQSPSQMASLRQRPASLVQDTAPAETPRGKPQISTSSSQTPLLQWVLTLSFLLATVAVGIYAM
Summary of the method: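 RAW 264.7 mouse macrophages were plated at 100,000 cells/well and treated the next day with DMSO or compound for 16 h (overnight). Cells were harvested in tricine sample buffer with b-ME. Lysates were run on SDS–PAGE and immunoblotted for HO-1, with GAPDH as the reference protein.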

[3] = Stability of the compound at 4 degC; assay type: physicochemical

NAD(P)H dehydrogenase [quinone] 1 (Mus musculus), sequence (Q64669 whole entry): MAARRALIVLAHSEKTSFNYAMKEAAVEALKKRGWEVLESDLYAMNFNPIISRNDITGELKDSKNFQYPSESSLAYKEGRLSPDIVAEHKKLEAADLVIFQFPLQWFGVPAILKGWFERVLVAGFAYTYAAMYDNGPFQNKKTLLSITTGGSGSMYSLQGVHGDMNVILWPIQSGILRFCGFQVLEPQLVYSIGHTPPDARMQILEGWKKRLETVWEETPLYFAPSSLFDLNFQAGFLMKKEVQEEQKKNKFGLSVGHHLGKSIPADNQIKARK

Compound: CC1(C)CC[C@]2(C(=O)O)CC[C@]3(C)[C@H](C(=O)C=C4[C@@]5(C)C=C(C#N)C(=O)C(C)(C)[C@@H]5CC[C@]43C)[C@@H]2C1 [BARDOXOLONE]
- IC50 (RAW264.7): 11 nM
- CD [1]: 3 nM

Compound: C#Cc1cn(C(=O)[C@]23CCC(C)(C)C[C@H]2[C@H]2C(=O)C=C4[C@@]5(C)C=C(C#N)C(=O)C(C)(C)[C@@H]5CC[C@@]4(C)[C@]2(C)CC3)cn1
- IC50 (RAW264.7): 1.4 nM
- CD [1]: 0.4 nM
- Activity [2]: Active
- Stability [3]: 3 yr

Compound: CC1(C)CC[C@]2(C(=O)n3ccnc3C#Cc3ccccc3)CC[C@]3(C)[C@H](C(=O)C=C4[C@@]5(C)C=C(C#N)C(=O)C(C)(C)[C@@H]5CC[C@]43C)[C@@H]2C1
- IC50 (RAW264.7): 4 nM
- CD [1]: 1.2 nM
- Activity [2]: Active
- Stability [3]: 3 yr

Compound: CC#Cc1nc(C)cn1C(=O)[C@]12CCC(C)(C)C[C@H]1[C@H]1C(=O)C=C3[C@@]4(C)C=C(C#N)C(=O)C(C)(C)[C@@H]4CC[C@@]3(C)[C@]1(C)CC2
- IC50 (RAW264.7): 2 nM
- CD [1]: 0.4 nM
- Activity [2]: Active
- Stability [3]: 3 yr

Compound: CC1(C)CC[C@]2(C(=O)n3ccnc3)CC[C@]3(C)[C@H](C(=O)C=C4[C@@]5(C)C=C(C#N)C(=O)C(C)(C)[C@@H]5CC[C@]43C)[C@@H]2C1
- IC50 (RAW264.7): 0.6 nM
- CD [1]: 0.2 nM
- Stability [3]: 1 yr

Compound: C#Cc1nccn1C(=O)[C@]12CCC(C)(C)C[C@H]1[C@H]1C(=O)C=C3[C@@]4(C)C=C(C#N)C(=O)C(C)(C)[C@@H]4CC[C@@]3(C)[C@]1(C)CC2
- IC50 (RAW264.7): 2.3 nM
- CD [1]: 0.9 nM
- Activity [2]: Active
- Stability [3]: 3 yr

Compound: CC1(C)CC[C@]2(C(=O)n3cnc(C#Cc4ccccc4)c3)CC[C@]3(C)[C@H](C(=O)C=C4[C@@]5(C)C=C(C#N)C(=O)C(C)(C)[C@@H]5CC[C@]43C)[C@@H]2C1
- IC50 (RAW264.7): 7.8 nM
